Assay results from ChEMBL document CHEMBL2040809, “Synthesis and biological activity evaluation of cytidine-5'-deoxy-5-fluoro-N-[(alkoxy/aryloxy)] carbonyl-cyclic 2',3'-carbonates” (Eur J Med Chem, 2012).
In brackets after ≈: the same amount, converted by molar mass.

Tests used:
Salmonella typhimurium [1] = assay: Mutagenic activity in Salmonella typhimurium TA1537 at 0.312 to 5 mg/plate measured after incubation of upside down for 48 hrs in presence of liver S9 mixture; assay type: toxicity, organism-based; conditions: salmonella enterica subsp. enterica serovar typhimurium, s9, 48 h
In short: (§1)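 Plate incorporation trial (Trial I) with histidine-dependent auxotrophs. Revertant colonies are counted against the concurrent vehicle control. Each dose and each control, including negative, vehicle and positive reference mutagens, run in triplicate plates.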

Salmonella typhimurium [2] = assay: Mutagenic activity in Salmonella typhimurium TA1537 at 0.312 to 5 mg/plate preincubated for 20 mins before addition in presence of liver S9 mixture; assay type: toxicity, organism-based; conditions: salmonella enterica subsp. enterica serovar typhimurium
In short: (§2)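 Pre-incubation trial (Trial II) with histidine-dependent auxotrophs. Test solution is pre-incubated with bacterial suspension and S9 mix (10% v/v) or substitution buffer before plating on selective agar. Revertant colonies are counted against the concurrent vehicle control. Triplicate plates per dose and per control (negative, vehicle, positive reference mutagens).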

Salmonella typhimurium [3] = assay: Mutagenic activity in Salmonella typhimurium TA98 at 0.312 to 5 mg/plate preincubated for 20 mins before addition in absence of liver S9 mixture; assay type: toxicity, organism-based; conditions: salmonella enterica subsp. enterica serovar typhimurium; in short: as §2
HeLa = assay: Cytotoxicity against human HeLa cells after 3 days MTT assay; assay type: functional, cell-based; conditions: 72 h
In short: (§3)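 Cells held as monolayers in DMEM with 10% supplement. Seeded in 96-well plates on day 0 at densities set by doubling time: 1 × 10⁴/mL for HeLa and NCI-69, 2 × 10⁴/mL for MCF-7, 3 × 10⁴/mL for PZ-HPV-7. Five dilutions (10⁻⁸–5 × 10⁻⁶ mol/l), freshly prepared, added for 72 h. Growth read by MTT (succinate dehydrogenase activity); IC50 derived.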

Salmonella typhimurium [4] = assay: Mutagenic activity in Salmonella typhimurium TA102 at 0.312 to 5 mg/plate measured after incubation of upside down for 48 hrs in presence of liver S9 mixture; assay type: toxicity, organism-based; conditions: salmonella enterica subsp. enterica serovar typhimurium, s9, 48 h; in short: as §1
Salmonella typhimurium [5] = assay: Mutagenic activity in Salmonella typhimurium TA102 at 0.312 to 5 mg/plate measured after incubation of upside down for 48 hrs in absence of liver S9 mixture; assay type: toxicity, organism-based; conditions: salmonella enterica subsp. enterica serovar typhimurium; in short: as §1
MCF7 = assay: Cytotoxicity against human MCF7 cells after 3 days MTT assay; assay type: functional, cell-based; conditions: MCF7, 72 h; in short: as §3
Salmonella typhimurium [6] = assay: Mutagenic activity in Salmonella typhimurium TA1535 at 0.312 to 5 mg/plate preincubated for 20 mins before addition in absence of liver S9 mixture; assay type: toxicity, organism-based; conditions: salmonella enterica subsp. enterica serovar typhimurium; in short: as §2
Salmonella typhimurium [7] = assay: Mutagenic activity in Salmonella typhimurium TA100 at 0.312 to 5 mg/plate measured after incubation of upside down for 48 hrs in presence of liver S9 mixture; assay type: toxicity, organism-based; conditions: salmonella enterica subsp. enterica serovar typhimurium, s9, 48 h; in short: as §1
NCI-H69 = assay: Cytotoxicity against human NCI-H69 cells after 3 days MTT assay; assay type: functional, cell-based; conditions: NCI-H69, 72 h; in short: as §3
Salmonella typhimurium [8] = assay: Mutagenic activity in Salmonella typhimurium TA100 at 0.312 to 5 mg/plate preincubated for 20 mins before addition in presence of liver S9 mixture; assay type: toxicity, organism-based; conditions: salmonella enterica subsp. enterica serovar typhimurium; in short: as §2
Salmonella typhimurium [9] = assay: Mutagenic activity in Salmonella typhimurium TA100 at 0.312 to 5 mg/plate measured after incubation of upside down for 48 hrs in absence of liver S9 mixture; assay type: toxicity, organism-based; conditions: salmonella enterica subsp. enterica serovar typhimurium; in short: as §1
Salmonella typhimurium [10] = assay: Mutagenic activity in Salmonella typhimurium TA102 at 0.312 to 5 mg/plate preincubated for 20 mins before addition in absence of liver S9 mixture; assay type: toxicity, organism-based; conditions: salmonella enterica subsp. enterica serovar typhimurium; in short: as §2
Salmonella typhimurium [11] = assay: Mutagenic activity in Salmonella typhimurium TA100 at 0.312 to 5 mg/plate preincubated for 20 mins before addition in absence of liver S9 mixture; assay type: toxicity, organism-based; conditions: salmonella enterica subsp. enterica serovar typhimurium; in short: as §2
Salmonella typhimurium [12] = assay: Mutagenic activity in Salmonella typhimurium TA1535 at 0.312 to 5 mg/plate measured after incubation of upside down for 48 hrs in absence of liver S9 mixture; assay type: toxicity, organism-based; conditions: salmonella enterica subsp. enterica serovar typhimurium; in short: as §1
Salmonella typhimurium [13] = assay: Mutagenic activity in Salmonella typhimurium TA102 at 0.312 to 5 mg/plate preincubated for 20 mins before addition in presence of liver S9 mixture; assay type: toxicity, organism-based; conditions: salmonella enterica subsp. enterica serovar typhimurium; in short: as §2
[14] = Cytotoxicity against human PZ-HPV-7 cells after 3 days MTT assay; assay type: functional, cell-based; conditions: 72 h; in short: as §3
Salmonella typhimurium [15] = assay: Mutagenic activity in Salmonella typhimurium TA1535 at 0.312 to 5 mg/plate preincubated for 20 mins before addition in presence of liver S9 mixture; assay type: toxicity, organism-based; conditions: salmonella enterica subsp. enterica serovar typhimurium; in short: as §2
Salmonella typhimurium [16] = assay: Mutagenic activity in Salmonella typhimurium TA1537 at 0.312 to 5 mg/plate measured after incubation of upside down for 48 hrs in absence of liver S9 mixture; assay type: toxicity, organism-based; conditions: salmonella enterica subsp. enterica serovar typhimurium; in short: as §1
Salmonella typhimurium [17] = assay: Mutagenic activity in Salmonella typhimurium TA98 at 0.312 to 5 mg/plate measured after incubation of upside down for 48 hrs in absence of liver S9 mixture; assay type: toxicity, organism-based; conditions: salmonella enterica subsp. enterica serovar typhimurium; in short: as §1
Salmonella typhimurium [18] = assay: Mutagenic activity in Salmonella typhimurium TA98 at 0.312 to 5 mg/plate measured after incubation of upside down for 48 hrs in presence of liver S9 mixture; assay type: toxicity, organism-based; conditions: salmonella enterica subsp. enterica serovar typhimurium, s9, 48 h; in short: as §1
Salmonella typhimurium [19] = assay: Mutagenic activity in Salmonella typhimurium TA98 at 0.312 to 5 mg/plate preincubated for 20 mins before addition in presence of liver S9 mixture; assay type: toxicity, organism-based; conditions: salmonella enterica subsp. enterica serovar typhimurium; in short: as §2
Salmonella typhimurium [20] = assay: Mutagenic activity in Salmonella typhimurium TA1537 at 0.312 to 5 mg/plate preincubated for 20 mins before addition in absence of liver S9 mixture; assay type: toxicity, organism-based; conditions: salmonella enterica subsp. enterica serovar typhimurium; in short: as §2
Salmonella typhimurium [21] = assay: Mutagenic activity in Salmonella typhimurium TA1535 at 0.312 to 5 mg/plate measured after incubation of upside down for 48 hrs in presence of liver S9 mixture; assay type: toxicity, organism-based; conditions: salmonella enterica subsp. enterica serovar typhimurium, s9, 48 h; in short: as §1

SMILES	Activity (Salmonella typhimurium [1])	Activity (Salmonella typhimurium [2])	Activity (Salmonella typhimurium [3])	IC50 (HeLa) [µg/mL]	Activity (Salmonella typhimurium [4])	Activity (Salmonella typhimurium [5])	IC50 (MCF7) [µg/mL]	Activity (Salmonella typhimurium [6])	Activity (Salmonella typhimurium [7])	IC50 (NCI-H69) [µg/mL]	Activity (Salmonella typhimurium [8])	Activity (Salmonella typhimurium [9])	Activity (Salmonella typhimurium [10])	Activity (Salmonella typhimurium [11])	Activity (Salmonella typhimurium [12])	Activity (Salmonella typhimurium [13])	IC50 [14] [µg/mL]	Activity (Salmonella typhimurium [15])	Activity (Salmonella typhimurium [16])	Activity (Salmonella typhimurium [17])	further results
CCC(C)COC(=O)Nc1nc(=O)n([C@@H]2O[C@H](C)[C@@H](O)[C@H]2O)cc1F (stereo partly specified)	Non-toxic	Non-toxic	Non-toxic	0.09 (≈ 0.25 µM)	Non-toxic	Non-toxic	120 (≈ 334 µM)	Non-toxic	Non-toxic	370 (≈ 1030 µM)	Non-toxic	Non-toxic	Non-toxic	Non-toxic	Non-toxic	Non-toxic	250 (≈ 696 µM)	Non-toxic	Non-toxic	Non-toxic	Activity (Salmonella typhimurium [18]): Non-toxic; Activity (Salmonella typhimurium [19]): Non-toxic; Activity (Salmonella typhimurium [20]): Non-toxic; Activity (Salmonella typhimurium [21]): Non-toxic
CC(C)CCOC(=O)Nc1nc(=O)n([C@@H]2O[C@H](C)[C@@H](O)[C@H]2O)cc1F	Non-toxic	Non-toxic	Non-toxic	0.09 (≈ 0.25 µM)	Non-toxic	Non-toxic	120 (≈ 334 µM)	Non-toxic	Non-toxic	370 (≈ 1030 µM)	Non-toxic	Non-toxic	Non-toxic	Non-toxic	Non-toxic	Non-toxic	250 (≈ 696 µM)	Non-toxic	Non-toxic	Non-toxic	Activity (Salmonella typhimurium [18]): Non-toxic; Activity (Salmonella typhimurium [19]): Non-toxic; Activity (Salmonella typhimurium [20]): Non-toxic; Activity (Salmonella typhimurium [21]): Non-toxic
C[C@H]1O[C@@H](n2cc(F)c(NC(=O)Oc3ccc([N+](=O)[O-])cc3)nc2=O)[C@H](O)[C@@H]1O	Non-toxic	Non-toxic	Non-toxic	0.01 (≈ 0.0244 µM)	Non-toxic	Non-toxic	180 (≈ 439 µM)	Non-toxic	Non-toxic	100 (≈ 244 µM)	Non-toxic	Non-toxic	Non-toxic	Non-toxic	Non-toxic	Non-toxic	90 (≈ 219 µM)	Non-toxic	Non-toxic	Non-toxic	Activity (Salmonella typhimurium [18]): Non-toxic; Activity (Salmonella typhimurium [19]): Non-toxic; Activity (Salmonella typhimurium [20]): Non-toxic; Activity (Salmonella typhimurium [21]): Non-toxic
C[C@H]1O[C@@H](n2cc(F)c(NC(=O)Oc3ccc(Cl)cc3)nc2=O)[C@H](O)[C@@H]1O	Non-toxic	Non-toxic	Non-toxic	0.03 (≈ 0.075 µM)	Non-toxic	Non-toxic	100 (≈ 250 µM)	Non-toxic	Non-toxic	90 (≈ 225 µM)	Non-toxic	Non-toxic	Non-toxic	Non-toxic	Non-toxic	Non-toxic	70 (≈ 175 µM)	Non-toxic	Non-toxic	Non-toxic	Activity (Salmonella typhimurium [18]): Non-toxic; Activity (Salmonella typhimurium [19]): Non-toxic; Activity (Salmonella typhimurium [20]): Non-toxic; Activity (Salmonella typhimurium [21]): Non-toxic
